Data as given in ChEMBL document CHEMBL3091288, “Fluorine Scanning by Nonselective Fluorination: Enhancing Raf/MEK Inhibition while Keeping Physicochemical Properties” (ACS Med Chem Lett, 2013).
≈ marks a conversion by molar mass, not a printed value.

Key:
Mus musculus = experiment: Toxicity in BALB nu/nu mouse xenografted with human HCT116 cells assessed as body weight change at 0.3 mg/kg to 30 mg/kg, po qd for 11 days measured twice per week; format: organism-based, HCT-116; settings: in vivo, 264 h
HCT-116 [1] = experiment: Antitumor activity against human HCT116 cells xenografted in BALB-nu/nu mouse assessed as tumor growth inhibition at 30 mg/kg, po qd for 11 days measured twice per week relative to control; format: functional; settings: HCT-116, 264 h, read-out: TGI
Outline: (§1)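 HCT116 cells implanted subcutaneously in right flank of BALB-nu/nu mice; tumours allowed to establish before dosing. Sodium salt given orally once daily for 11 days (day 0 to day 10). Tumour size measured twice weekly; mean SD, n = 4.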

[2] = Oral bioavailability in cynomolgus monkey at 5 mg/kg by LC-MS/MS analysis; format: ADME, organism-based, Macaca fascicularis; settings: in vivo
Outline: (§2)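 Sodium salt dosed intravenously and orally in mouse (10/20 mg/kg), rat (5.0/10 mg/kg) and monkey (2.5/5.0 mg/kg iv/po), vehicle 5% DMSO/5% Cremophor EL/15% PEG400/15% HPCD/60% water. AUC_inf from oral dosing, t1/2 from iv dosing, clearance and oral bioavailability from paired iv/po data.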

HCT-116 [3] = experiment: Antitumor activity against human HCT116 cells xenografted in BALB-nu/nu mouse administered orally qd for 11 days; format: functional; settings: HCT-116, po, 264 h; outline: as §1
[4] = Oral bioavailability in rat at 10 mg/kg by LC-MS/MS analysis; format: ADME, organism-based; settings: in vivo; outline: as §2
[5] = Oral bioavailability in BALB-nu/nu mouse at 20 mg/kg by LC-MS/MS analysis; format: ADME, organism-based; settings: in vivo; outline: as §2
[6] = Clearance in rat at 5 mg/kg, iv and 10 mg/kg, po by LC-MS/MS analysis; format: ADME, organism-based; settings: in vivo; outline: as §2
[7] = Clearance in cynomolgus monkey at 2.5 mg/kg, iv and 5 mg/kg, po by LC-MS/MS analysis; format: ADME, organism-based, Macaca fascicularis; settings: in vivo; outline: as §2
[8] = Clearance in BALB-nu/nu mouse at 10 mg/kg, iv and 20 mg/kg, po by LC-MS/MS analysis; format: ADME, organism-based; settings: in vivo; outline: as §2
[9] = Half life in rat at 5 mg/kg, iv by LC-MS/MS analysis; format: ADME, organism-based; parameters: dose 5 mg/kg, route intravenous; settings: in vivo; outline: as §2
[10] = Half life in BALB-nu/nu mouse at 10 mg/kg, iv by LC-MS/MS analysis; format: ADME, organism-based; parameters: dose 10 mg/kg, route intravenous; settings: in vivo; outline: as §2
[11] = AUC (infinity) in cynomolgus monkey at 5 mg/kg, po by LC-MS/MS analysis; format: ADME, organism-based, Macaca fascicularis; parameters: dose 5 mg/kg, route oral, time infinity; settings: plasma; outline: as §2
[12] = AUC (infinity) in rat at 10 mg/kg, po by LC-MS/MS analysis; format: ADME, organism-based; parameters: time infinity, dose 10 mg/kg, route oral; settings: plasma; outline: as §2
[13] = AUC (infinity) in BALB-nu/nu mouse at 20 mg/kg, po by LC-MS/MS analysis; format: ADME, organism-based; parameters: time infinity, dose 20 mg/kg, route oral; settings: plasma; outline: as §2
[14] = Half life in cynomolgus monkey at 2.5 mg/kg, iv by LC-MS/MS analysis; settings: in vivo
[15] = AUC (0 to 24 hrs) in BALB-nu/nu mouse at 100 mg/kg, po by LC-MS/MS analysis; format: ADME, organism-based; parameters: time < 24 hr, dose 100 mg/kg, route oral; settings: plasma
Outline: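 Mice received a single oral dose of 100 mg/kg, formulated as a solution in 5% DMSO, 5% Cremophor EL, 15% PEG400, 15% HPCD and 60% water. Plasma exposure was evaluated over 24 h.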

[16] = AUC (0 to 24 hrs) in BALB-nu/nu mouse at 50 mg/kg, po by LC-MS/MS analysis; format: ADME, organism-based; parameters: time < 24 hr, dose 50 mg/kg, route oral; settings: plasma
[17] = Permeability of the compound at pH 6.5 by PAMPA; format: ADME; settings: read-out: permeability
Liver microsome = experiment: Clearance in human liver microsomes at 5 uM by LC-MS/MS analysis; format: ADME
[18] = Solubility of the compound in fasted state simulated intestinal fluid measured after overnight incubation by UV-HPLC analysis; format: ADME
[19] = target: RAF proto-oncogene serine/threonine-protein kinase (Homo sapiens, UniProt P04049); experiment: Inhibition of C-Raf (unknown origin) assessed as phosphorylation of MEK1 after 45 mins by TR-FRET assay
RAF proto-oncogene serine/threonine-protein kinase, sequence (P04049 whole entry): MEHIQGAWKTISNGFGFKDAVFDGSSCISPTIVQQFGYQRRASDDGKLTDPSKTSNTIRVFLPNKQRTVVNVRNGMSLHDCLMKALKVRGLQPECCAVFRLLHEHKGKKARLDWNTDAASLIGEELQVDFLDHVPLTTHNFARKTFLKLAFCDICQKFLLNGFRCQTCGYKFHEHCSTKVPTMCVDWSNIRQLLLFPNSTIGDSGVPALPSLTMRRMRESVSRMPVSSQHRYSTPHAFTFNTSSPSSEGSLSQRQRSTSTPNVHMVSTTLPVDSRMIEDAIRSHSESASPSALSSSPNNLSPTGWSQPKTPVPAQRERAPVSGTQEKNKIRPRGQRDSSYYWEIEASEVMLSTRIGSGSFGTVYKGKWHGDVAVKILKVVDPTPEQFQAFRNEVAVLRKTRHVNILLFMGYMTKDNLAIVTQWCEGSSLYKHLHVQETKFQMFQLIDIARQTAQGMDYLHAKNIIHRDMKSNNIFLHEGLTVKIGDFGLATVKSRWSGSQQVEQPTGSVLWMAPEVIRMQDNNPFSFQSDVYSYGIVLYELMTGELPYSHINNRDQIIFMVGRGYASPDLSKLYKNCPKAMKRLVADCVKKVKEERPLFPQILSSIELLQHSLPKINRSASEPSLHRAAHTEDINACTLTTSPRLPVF

[20] = target: Dual specificity mitogen-activated protein kinase kinase 1 (Homo sapiens, UniProt Q02750); experiment: Inhibition of MEK1 (unknown origin) assessed as phosphorylation of Erk2 preincubated for 30 mins followed by FAM-Erktide addition measured after 60 mins by IMAP fluorescence polarization assay
Dual specificity mitogen-activated protein kinase kinase 1, sequence (Q02750 whole entry): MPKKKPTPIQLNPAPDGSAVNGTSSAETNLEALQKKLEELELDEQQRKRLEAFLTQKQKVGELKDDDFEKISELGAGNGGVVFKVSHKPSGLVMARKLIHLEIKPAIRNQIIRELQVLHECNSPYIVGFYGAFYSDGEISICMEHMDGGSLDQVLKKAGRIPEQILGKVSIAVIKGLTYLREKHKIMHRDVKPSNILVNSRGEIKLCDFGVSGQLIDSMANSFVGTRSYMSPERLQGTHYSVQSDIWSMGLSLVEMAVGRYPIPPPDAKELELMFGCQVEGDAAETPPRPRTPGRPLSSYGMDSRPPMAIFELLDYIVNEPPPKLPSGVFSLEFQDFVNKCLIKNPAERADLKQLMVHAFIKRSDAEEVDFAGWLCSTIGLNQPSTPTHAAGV

HCT-116 [21] = experiment: Antiproliferative activity against human HCT116 cells assessed as cell viability after 96 hrs by cell counting kit-8 assay; format: functional, cell-based; settings: HCT-116, 96 h
[22] = Oral bioavailability in mouse; format: ADME, organism-based; settings: in vivo
Outline: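 Mice received the sodium salt at 10 mg/kg iv and 20 mg/kg po, in a vehicle of 5% DMSO/5% Cremophor EL/15% PEG400/15% HPCD/60% water. Bioavailability was derived from the iv and po exposure.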

hERG (KCNH2) = hERG (KCNH2) (Homo sapiens, UniProt Q12809); experiment: Inhibition of human ERG expressed in CHO cells at 10 uM by patch clamp assay relative to control; format: cell-based; settings: CHO cells expressing human ERG
hERG (KCNH2), sequence (Q12809 whole entry): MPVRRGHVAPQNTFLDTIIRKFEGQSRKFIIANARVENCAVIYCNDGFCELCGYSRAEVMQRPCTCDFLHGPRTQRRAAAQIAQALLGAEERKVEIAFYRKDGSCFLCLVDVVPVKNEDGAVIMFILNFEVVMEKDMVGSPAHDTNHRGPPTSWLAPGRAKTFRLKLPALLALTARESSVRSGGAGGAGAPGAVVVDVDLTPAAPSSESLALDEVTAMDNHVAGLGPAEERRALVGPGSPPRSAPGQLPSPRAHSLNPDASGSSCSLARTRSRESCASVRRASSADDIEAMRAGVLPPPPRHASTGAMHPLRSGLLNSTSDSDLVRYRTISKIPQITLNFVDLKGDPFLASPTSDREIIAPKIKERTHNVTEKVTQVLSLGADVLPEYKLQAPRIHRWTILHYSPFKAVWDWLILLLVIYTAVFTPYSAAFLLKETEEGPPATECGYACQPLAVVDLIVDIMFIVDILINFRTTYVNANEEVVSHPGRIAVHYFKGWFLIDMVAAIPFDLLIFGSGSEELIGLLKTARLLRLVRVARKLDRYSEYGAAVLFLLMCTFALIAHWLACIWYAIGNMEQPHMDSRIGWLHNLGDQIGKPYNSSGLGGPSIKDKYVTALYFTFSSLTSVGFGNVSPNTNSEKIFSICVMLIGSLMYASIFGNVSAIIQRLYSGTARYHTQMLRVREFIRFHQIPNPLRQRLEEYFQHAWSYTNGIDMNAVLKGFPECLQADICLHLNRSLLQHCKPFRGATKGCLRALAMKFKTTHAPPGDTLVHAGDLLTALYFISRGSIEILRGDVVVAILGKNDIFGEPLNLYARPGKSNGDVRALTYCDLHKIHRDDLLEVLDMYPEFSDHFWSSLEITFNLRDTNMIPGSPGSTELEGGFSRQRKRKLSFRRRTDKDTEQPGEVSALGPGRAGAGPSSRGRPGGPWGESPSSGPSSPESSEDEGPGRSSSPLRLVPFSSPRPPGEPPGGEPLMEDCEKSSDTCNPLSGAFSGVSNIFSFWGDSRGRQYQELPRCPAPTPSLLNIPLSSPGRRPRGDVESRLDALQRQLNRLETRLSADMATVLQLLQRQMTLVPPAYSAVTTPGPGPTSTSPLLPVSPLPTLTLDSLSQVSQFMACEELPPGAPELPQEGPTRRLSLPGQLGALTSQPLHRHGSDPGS

Row | Structure (SMILES) | AUC(0-t) at 24 h [15] [µM·h] | Papp [17] [×10⁻⁶ cm/s] | CLH (Liver microsome) [µL/min/mg] | solubility [18] [µg/mL] | IC50 [19] [nM] | IC50 [20] [nM] | IC50 (HCT-116 [21]) [nM] | other results
1 | CNS(=O)(=O)[N-]c1cccc(Cc2c(C)c3ccc(Oc4ncccn4)cc3oc2=O)c1F.[Na+] |  |  |  |  |  |  |  | Activity (Mus musculus): Non-toxic; inhibition in vivo at 30 mg/kg (HCT-116 [1]): 119%; bioavailability [2]: 59%; ED50 (HCT-116 [3]): 1.4 mg/kg; bioavailability [4]: 84%; bioavailability [5]: 75%; clearance [6]: 6.6 mL/min/kg; clearance [7]: 0.9 mL/min/kg; clearance [8]: 6.8 mL/min/kg; half-life [9]: 1.3 h; half-life [10]: 4.8 h; AUC(0-inf) [11]: 108 µM·h; AUC(0-inf) [12]: 43 µM·h; AUC(0-inf) [13]: 75 µM·h; half-life [14]: 2.9 h
2 | CNS(=O)(=O)[N-]c1cccc(Cc2c(C)c3ccc(Oc4nccs4)cc3oc2=O)c1F.[Na+] | 366 |  |  |  |  |  |  | 
3 | CNS(=O)(=O)[N-]c1cccc(Cc2c(C)c3ccc(Oc4nccs4)cc3oc2=O)c1.[Na+] | 190 |  |  |  |  |  |  | 
4 | CNS(=O)(=O)[N-]c1cccc(Cc2c(C)c3ccc(OC(=O)N(C)C)cc3oc2=O)c1F.[Na+] | 70 |  |  |  |  |  |  | 
5 | CNS(=O)(=O)[N-]c1cccc(Cc2c(C)c3ccc(OC(=O)N(C)C)cc3oc2=O)c1.[Na+] | 78 |  |  |  |  |  |  | 
6 | Cc1c(Cc2cccc([N-]S(N)(=O)=O)c2)c(=O)oc2cc(OC(=O)N(C)C)ccc12.[Na+] | 104 |  |  |  |  |  |  | 
7 | Cc1c(Cc2cccc([N-]S(N)(=O)=O)c2F)c(=O)oc2cc(OC(=O)N(C)C)ccc12.[Na+] |  |  |  |  |  |  |  | AUC(0-t) at 24 h [16]: 40 µM·h
8 | CNS(=O)(=O)Nc1cccc(Cc2c(C)c3ccc(Oc4nccs4)cc3oc2=O)c1F |  | 3 | 9 | 15 (≈ 31.5 µM) | 63 | 26 | 11 | 
9 | CNS(=O)(=O)Nc1cccc(Cc2c(C)c3ccc(Oc4ncccn4)cc3oc2=O)c1C |  |  |  | < 4 | 3600 | 4200 | 330 | 
10 | CNS(=O)(=O)Nc1cccc(Cc2c(C)c3cc(I)c(OC(=O)N(C)C)cc3oc2=O)c1 | 16 |  | 33 | 8 (≈ 14 µM) | 25 | 5 | 8 | 
11 | CNS(=O)(=O)Nc1cccc(Cc2c(C)c3cc(C)c(OC(=O)N(C)C)cc3oc2=O)c1 | 18 |  | 17 | 11 (≈ 23.9 µM) | 78 | 29 | 22 | 
12 | C#Cc1cc2c(C)c(Cc3cccc(NS(=O)(=O)NC)c3)c(=O)oc2cc1OC(=O)N(C)C |  |  |  | 21 (≈ 44.7 µM) | 70 | 100 | 140 | 
13 | CNS(=O)(=O)Nc1cccc(Cc2c(C)c3cc(C#N)c(OC(=O)N(C)C)cc3oc2=O)c1 | 39 |  | 15 | 40 (≈ 85 µM) | 55 | 85 | 24 | 
14 | Cc1c(Cc2cccc(NS(N)(=O)=O)c2)c(=O)oc2cc(OC(=O)N(C)C)ccc12 |  | 6 | 6 | 32 (≈ 74.2 µM) | 530 | 230 | 95 | bioavailability [22]: 62%
15 | Cc1c(Cc2cc(NS(N)(=O)=O)ccc2F)c(=O)oc2cc(OC(=O)N(C)C)ccc12 | 176 | 5 | 6 | 9 (≈ 20 µM) | 830 | 940 | 950 | 
16 | Cc1c(Cc2ccc(F)c(NS(N)(=O)=O)c2)c(=O)oc2cc(OC(=O)N(C)C)ccc12 |  | 6 | 6 | 37 (≈ 82.3 µM) | 1100 | 44 | 610 | 
17 | Cc1c(Cc2cccc(NS(N)(=O)=O)c2F)c(=O)oc2cc(OC(=O)N(C)C)ccc12 |  | 6 | 6 | 273 (≈ 607 µM) | 13 | 53 | 18 | 
18 | Cc1c(Cc2cccc(NS(N)(=O)=O)c2)c(=O)oc2cc(OC(=O)N(C)C)c(F)cc12 |  | 5 | 6 | 114 (≈ 254 µM) | 180 | 110 | 87 | AUC(0-t) at 24 h [16]: 61 µM·h
19 | Cc1c(Cc2cccc(NS(N)(=O)=O)c2)c(=O)oc2c(F)c(OC(=O)N(C)C)ccc12 |  |  |  |  | 120 | 240 | 140 | 
20 | CN(C)C(=O)Oc1ccc2c(CF)c(Cc3cccc(NS(N)(=O)=O)c3)c(=O)oc2c1 | 84 | 4 | 7 | 14 (≈ 31.1 µM) | 220 | 60 | 200 | 
21 | CNS(=O)(=O)Nc1cccc(Cc2c(C)c3ccc(OC(=O)N(C)C)cc3oc2=O)c1 |  | 6 | 20 | 32 (≈ 71.8 µM) | 300 | 110 | 24 | 
22 | CNS(=O)(=O)Nc1ccc(F)c(Cc2c(C)c3ccc(OC(=O)N(C)C)cc3oc2=O)c1 | 75 | 5 | 22 | 51 (≈ 110 µM) | 2400 | 2900 | 550 | 
23 | CNS(=O)(=O)Nc1cccc(Cc2c(C)c3ccc(OC(=O)N(C)C)cc3oc2=O)c1F |  | 5 | 13 | 81 (≈ 175 µM) | 8 | 38 | 9 | 
24 | CNS(=O)(=O)Nc1cccc(Cc2c(C)c3cc(F)c(OC(=O)N(C)C)cc3oc2=O)c1 | 99 | 5 | 13 | 55 (≈ 119 µM) |  | 64 | 22 | 
25 | CNS(=O)(=O)Nc1cccc(Cc2c(CF)c3ccc(OC(=O)N(C)C)cc3oc2=O)c1 | 86 | 4 | 22 | 72 (≈ 155 µM) | 120 | 66 | 30 | 
26 | CNS(=O)(=O)Nc1cccc(Cc2c(C)c3ccc(Oc4ncccn4)cc3oc2=O)c1 | 223 | 6 | 20 | 29 (≈ 64.1 µM) | > 10000 | 810 | 190 | 
27 | CNS(=O)(=O)Nc1cccc(Cc2c(C)c3ccc(Oc4ncccn4)cc3oc2=O)c1F | 425 | 6 | 7 | 13 (≈ 27.6 µM) | 23 | 97 | 17 | inhibition at 10 µM (hERG (KCNH2)): 25%
28 | CNS(=O)(=O)Nc1cccc(Cc2c(C)c3ccc(Oc4nccs4)cc3oc2=O)c1 |  | 2 | 24 | 9 (≈ 19.7 µM) | 1500 | 59 | 160 | 
